How the values were obtained:
Format in all cases: functional
CCRF-CEM = test: Cytotoxicity against human CCRF-CEM cells after 48 hrs by SRB assay
In short: (§1)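 NCI-60 human tumour cell panel screen, second stage, run by the NCI Developmental Therapeutics Program. Compounds were tested at five concentrations (0.01, 0.1, 1, 10 and 100 μM). Percentage growth was plotted against log10 concentration for each cell line. GI50, TGI and LC50 were taken from these dose-response curves.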

HL-60(TB) = test: Cytotoxicity against human HL-60(TB) cells after 48 hrs by SRB assay; details: HL-60, 48 h
In short: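 NCI Developmental Therapeutics Program 60-cell-line screen, second stage: cells exposed to five concentrations (0.01, 0.1, 1, 10 and 100 μM). Growth is plotted against log10 concentration for each line, and GI50, TGI and LC50 are read from the dose-response curves.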

MOLT-4 = test: Cytotoxicity against human MOLT4 cells after 48 hrs by SRB assay; details: MOLT-4, 48 h
In short: (§2)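 Second-stage NCI-60 panel run by the NCI Developmental Therapeutics Program, covering nine tumour subpanels. Five concentrations were tested: 0.01, 0.1, 1, 10 and 100 μM. Percentage growth at each level was plotted against log10 drug concentration. GI50, TGI and LC50 were read from these dose-response curves. Subpanel MID values were divided into the full-panel MID to give selectivity ratios.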

HOP-62 = test: Cytotoxicity against human HOP62 cells after 48 hrs by SRB assay; details: HOP-62, 48 h; in short: as §1
HOP-92 = test: Cytotoxicity against human HOP92 cells after 48 hrs by SRB assay; details: HOP-92, 48 h; in short: as §1
NCI-H226 = test: Cytotoxicity against human NCI-H226 cells after 48 hrs by SRB assay; details: NCI-H226, 48 h; in short: as §2
NCI-H23 = test: Cytotoxicity against human NCI-H23 cells after 48 hrs by SRB assay; details: NCI-H23, 48 h; in short: as §2
NCI-H522 = test: Cytotoxicity against human NCI-H522 cells after 48 hrs by SRB assay; details: NCI-H522, 48 h; in short: as §2
COLO 205 = test: Cytotoxicity against human COLO205 cells after 48 hrs by SRB assay; details: COLO 205, 48 h; in short: as §1
HCC 2998 = test: Cytotoxicity against human HCC2998 cells after 48 hrs by SRB assay; details: HCC 2998, 48 h; in short: as §1
SW-620 = test: Cytotoxicity against human SW620 cells after 48 hrs by SRB assay; details: SW-620, 48 h
In short: (§3)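 NCI-60 five-dose study run by NCI DTP at 0.01, 0.1, 1, 10 and 100 µM. Percentage growth at each level was plotted against log10 concentration for each line, and GI50, TGI and LC50 were read from the dose-response curves.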

SF-295 = test: Cytotoxicity against human SF295 cells after 48 hrs by SRB assay; details: SF-295, 48 h; in short: as §2
SF-539 = test: Cytotoxicity against human SF539 cells after 48 hrs by SRB assay; details: SF-539, 48 h; in short: as §2
SNB-75 = test: Cytotoxicity against human SNB75 cells after 48 hrs by SRB assay; details: SNB-75, 48 h; in short: as §3
SK-MEL-5 = test: Cytotoxicity against human SK-MEL-5 cells after 48 hrs by SRB assay; details: SK-MEL-5, 48 h; in short: as §2
UACC-257 = test: Cytotoxicity against human UACC257 cells after 48 hrs by SRB assay; details: UACC-257, 48 h; in short: as §3
UACC-62 = test: Cytotoxicity against human UACC62 cells after 48 hrs by SRB assay; details: UACC-62, 48 h; in short: as §3
IGROV-1 = test: Cytotoxicity against human IGROV1 cells after 48 hrs by SRB assay; details: IGROV-1, 48 h; in short: as §1
OVCAR-3 = test: Cytotoxicity against human OVCAR3 cells after 48 hrs by SRB assay; details: OVCAR-3, 48 h; in short: as §2
A498 = test: Cytotoxicity against human A498 cells after 48 hrs by SRB assay; details: A498, 48 h; in short: as §1
CAKI-1 = test: Cytotoxicity against human Caki1 cells after 48 hrs by SRB assay; details: CAKI-1, 48 h; in short: as §1
TK-10 = test: Cytotoxicity against human TK10 cells after 48 hrs by SRB assay; details: TK-10, 48 h; in short: as §3
UO-31 = test: Cytotoxicity against human UO31 cells after 48 hrs by SRB assay; details: UO-31, 48 h; in short: as §3
PC-3 = test: Cytotoxicity against human PC3 cells after 48 hrs by SRB assay; details: PC-3, 48 h; in short: as §2
DU-145 = test: Cytotoxicity against human DU145 cells after 48 hrs by SRB assay; details: DU-145, 48 h; in short: as §1
MCF7 = test: Cytotoxicity against human MCF7 cells after 48 hrs by SRB assay; details: MCF7, 48 h; in short: as §1
[1] = Cytotoxicity against human CNS cancer cells assessed as growth inhibition after 48 hrs by SRB assay; details: Cancer cell lines
In short: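 NCI-60 five-dose data (0.01–100 μM) were grouped by tumour subpanel. A subpanel mean (MID) of GI50 was computed for the CNS cancer lines. A selectivity ratio was obtained as full-panel MID divided by subpanel MID: 3–6 counts as moderate, >6 as high.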

SMILES: O=C1c2ccccc2C(=O)c2c1cc(SCc1ccccc1)c1nsnc21
- GI50 (CCRF-CEM): 1.3 µM
- LC50 (CCRF-CEM): > 50 µM
- TGI (CCRF-CEM): 5.06 µM
- GI50 (HL-60(TB)): 1.63 µM
- LC50 (HL-60(TB)): > 50 µM
- TGI (HL-60(TB)): > 50 µM
- GI50 (MOLT-4): 1.2 µM
- LC50 (MOLT-4): > 50 µM
- TGI (MOLT-4): 3.62 µM
- GI50 (HOP-62): 10.7 µM
- LC50 (HOP-62): 30.4 µM
- TGI (HOP-62): 13.6 µM
- GI50 (HOP-92): 6.05 µM
- LC50 (concentration giving 50% net cell kill) (HOP-92): > 50 µM
- TGI (HOP-92): > 50 µM
- GI50 (NCI-H226): > 50 µM
- LC50 (concentration killing 50% of starting cells) (NCI-H226): > 50 µM
- TGI (NCI-H226): 35.2 µM
- GI50 (NCI-H23): 8.25 µM
- LC50 (NCI-H23): > 50 µM
- TGI (NCI-H23): > 50 µM
- GI50 (NCI-H522): 8.64 µM
- LC50 (concentration giving 50% net cell kill) (NCI-H522): > 50 µM
- TGI (NCI-H522): > 50 µM
- GI50 (COLO 205): 35.5 µM
- LC50 (COLO 205): > 50 µM
- TGI (COLO 205): > 50 µM
- GI50 (HCC 2998): > 50 µM
- LC50 (HCC 2998): > 50 µM
- TGI (HCC 2998): > 50 µM
- GI50 (SW-620): 9.99 µM
- LC50 (50% lethal concentration) (SW-620): 35.1 µM
- TGI (SW-620): 18.7 µM
- GI50 (SF-295): > 50 µM
- LC50 (SF-295): > 50 µM
- TGI (SF-295): > 50 µM
- GI50 (SF-539): 10.5 µM
- LC50 (SF-539): 38.9 µM
- TGI (SF-539): 20.2 µM
- GI50 (SNB-75): 8.26 µM
- LC50 (concentration killing 50% of cells) (SNB-75): 31 µM
- TGI (SNB-75): 16 µM
- GI50 (SK-MEL-5): 7.17 µM
- LC50 (SK-MEL-5): 49.8 µM
- TGI (SK-MEL-5): 21.2 µM
- GI50 (UACC-257): 9.05 µM
- LC50 (UACC-257): 35.4 µM
- TGI (UACC-257): 17.1 µM
- GI50 (UACC-62): 8.22 µM
- LC50 (UACC-62): 33.7 µM
- TGI (UACC-62): 18.6 µM
- GI50 (IGROV-1): 6.06 µM
- LC50 (IGROV-1): 38.9 µM
- TGI (IGROV-1): 15.4 µM
- GI50 (OVCAR-3): 8.16 µM
- TGI (OVCAR-3): 15.1 µM
- CC50 (OVCAR-3; read-out: LC50 (the source's name)): 27.9 µM
- GI50 (A498): > 50 µM
- LC50 (concentration killing 50% of cells) (A498): > 50 µM
- TGI (A498): > 50 µM
- GI50 (CAKI-1): 9.68 µM
- LC50 (concentration causing 50% net cell kill) (CAKI-1): > 50 µM
- TGI (CAKI-1): 26.2 µM
- GI50 (TK-10): 32 µM
- LC50 (concentration killing 50% of cells) (TK-10): > 50 µM
- TGI (TK-10): > 50 µM
- GI50 (UO-31): 7.83 µM
- LC50 (UO-31): 43.5 µM
- TGI (UO-31): 18.5 µM
- GI50 (PC-3): 10.8 µM
- LC50 (concentration killing 50% of cells) (PC-3): 50.1 µM
- TGI (PC-3): 43.4 µM
- GI50 (DU-145): 10.2 µM
- LC50 (DU-145): 38.8 µM
- TGI (DU-145): 19.9 µM
- GI50 (MCF7): 8.33 µM
- LC50 (concentration killing 50% of cells) (MCF7): 34.7 µM
- TGI (MCF7): 17 µM
- GI50 [1]: 9.48 µM
